The source of these data is PubChem BioAssay.

The source made the active and inactive calls.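 How the source made its calls, unless noted: active means inhibition at or above 50% at 10 µM; inactive means inhibition below 50%.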

The nature of test [1]: inhibitors of TNFa-induced NFkB p65 translocation, primary screen, imaging, HUVEC, MLSMR starter and 10KST1 sets (AID 438;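 active means inhibition above 20% together with a positive visual image hit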;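 further: compound added about 3h40 before a 20 min TNFalpha stimulation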;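 on inhibition: signal is the nuclear over cytoplasmic p65 intensity ratio per well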). Conditions: HUVEC TNFa-induced p65 nuclear translocation; cell count: measured here: nuclei count (cytotoxicity indicator), at 2.08 µM; inhibition: at 2 µM, stronger effect = higher value, 0% TNFa-plus-vehicle, 100% no-TNFa wells.
Test [2] can be described thus: inhibitors of mutant huntingtin aggregation, primary screen, imaging, exon1htt(103Q)mCFP cells, high-content imaging (AID 483;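 active means visual image review flags a hit and inhibition of aggregation exceeds 20%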;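 further: compound exposure lasted 3 days before fixation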;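 on nuclei count: percent of the per-plate median nuclei count of sample wells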). The settings on record: exon1htt(103Q)mCFP cell line, aggregate imaging, at 2 µM; inhibition of aggregation: stronger effect = higher value; nuclei count: measured here: cell count, toxicity.
Test [3] is described as follows: inhibitors of E-selectin induction by TNFa, primary screen, imaging, HUVEC, immunofluorescence, MLSMR starter and 10KST1 sets (AID 487;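 active means visually confirmed hit in the image check and inhibition above 20%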;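 on inhibition: signal is fraction of cell area covered by stained E-selectin grains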;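 on nuclei count: 100% = median nuclei count of all wells on the same plate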). The settings on record: HUVEC TNFalpha-induced E-selectin immunofluorescence imaging, at 2 µM; inhibition: stronger effect = higher value; nuclei count: measured here: cell number, toxicity.
Test [4] addresses Voltage-gated potassium channel subunit beta-2 (Rattus norvegicus) (UniProt P62483). Nature of the test: KvBeta enzyme negative modulators, primary screen, biochemical, NADPH fluorescence (AID 622;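 active means fluorescence slope higher than the sample average by over 3 SD, cut at about -0.22 in these data, passing the limit was not always enough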;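 further: slope of raw intensity against log time taken from 70 to 1610 s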). Conditions: recombinant KvBeta, 4-cyanobenzaldehyde reduction, at 10 µM, stronger effect = higher value.
Test [5] has the same target. Nature of the test: KvBeta positive modulators, primary screen, biochemical, NADPH fluorescence (AID 623;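 active means NADPH fluorescence slope more negative than the mean of all samples by about 3 SD, 99.7% confidence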;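 further: fluorescence intensity change per second fitted from 20 to 320 s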). Conditions: Recombinant KvBeta, NADPH fluorescence decrease slope, 10 min; at 10 µM; stronger effect = lower value.
For test [6], the target named is Muscarinic acetylcholine receptor M4 (Homo sapiens) (UniProt P08173). Nature of the test: compounds altering M4/GIRK thallium flux, either direction, primary screen, M4 allosteric agonist project, cell-based, HEK293 M4/GIRK, BTC-AM (AID 625;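 active means fluorescence slope after compound addition differing from the mean of all tested samples at 99.7% confidence, mostly higher but some lower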;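 further: thallium influx through GIRK channels coupled to M4 in HEK293 cells with BTC-AM dye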). The settings on record: at 10 µM, actives lie on both sides. The essentials:
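Material – HEK293 cells with M4 receptor and GIRK channels · Buffer or medium – pH 7.3 thallium assay buffer · Doses – one dose, 10 µM final · Timing – cells overnight at 37 °C, BTC-AM loading 1 h, reads 2 min total · Measured by – kinetic fluorescence with BTC-AM dye · Controls – carbachol and DMSO controls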

Test [7] is described as follows: inhibitors of Sendai virus-induced IRF3 signaling, primary screen, TLR/RLR signaling modifier project, cell-based, Sendai virus stimulus, luciferase, 10K MLSCN set (AID 602276).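 Further: firefly luciferase from ISG56 promoter only with Renilla not read in this screen; 0% = Sendai virus plus DMSO and 100% = medium plus DMSO without virus.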 Conditions: HEK293 RL24 IRF3 luciferase reporter, at 10 µM, stronger effect = higher value.
Test [8] can be described thus: inhibitors of poly I:C-induced TLR3 signaling, primary screen, cell-based, poly I:C stimulus, luciferase, 10K MLSCN set (AID 602277;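 active means inhibition of the reporter signal at or above 50%; inactive means inhibition below 50%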). Conditions: HEK293-TLR3 RL24 IRF3 luciferase reporter, at 10 µM, stronger effect = higher value. (Reporter assays use an easily measured gene product as a stand-in for the process of interest.)

Voltage-gated potassium channel subunit beta-2 (Rattus norvegicus), sequence (P62483 whole entry, looked up): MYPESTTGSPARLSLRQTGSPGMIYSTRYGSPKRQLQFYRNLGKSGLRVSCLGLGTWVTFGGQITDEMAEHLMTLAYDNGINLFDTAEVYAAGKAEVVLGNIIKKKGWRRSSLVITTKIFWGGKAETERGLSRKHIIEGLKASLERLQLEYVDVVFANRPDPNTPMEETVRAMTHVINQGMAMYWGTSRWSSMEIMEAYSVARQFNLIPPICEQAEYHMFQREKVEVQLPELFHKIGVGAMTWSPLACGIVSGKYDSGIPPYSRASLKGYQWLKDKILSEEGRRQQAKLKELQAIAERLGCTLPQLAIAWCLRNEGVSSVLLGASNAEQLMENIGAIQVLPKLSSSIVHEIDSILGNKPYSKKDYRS
Muscarinic acetylcholine receptor M4 (Homo sapiens), sequence (P08173 whole entry, looked up): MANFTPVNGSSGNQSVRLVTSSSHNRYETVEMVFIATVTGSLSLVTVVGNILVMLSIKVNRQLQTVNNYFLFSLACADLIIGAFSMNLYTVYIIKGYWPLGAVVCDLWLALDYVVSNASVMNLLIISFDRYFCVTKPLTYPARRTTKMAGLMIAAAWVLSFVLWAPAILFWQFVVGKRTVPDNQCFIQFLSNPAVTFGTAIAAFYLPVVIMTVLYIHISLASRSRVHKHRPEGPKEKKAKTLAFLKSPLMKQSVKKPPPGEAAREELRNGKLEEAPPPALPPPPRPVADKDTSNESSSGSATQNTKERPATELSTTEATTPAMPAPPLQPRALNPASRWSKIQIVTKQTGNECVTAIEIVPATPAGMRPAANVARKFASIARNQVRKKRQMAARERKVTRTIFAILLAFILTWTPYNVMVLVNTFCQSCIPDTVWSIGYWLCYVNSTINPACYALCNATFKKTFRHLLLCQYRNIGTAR

Turning to `COc1ccc(/C(O)=C2/C(=O)C(=O)N(CC3CCCO3)C2c2cccc(OC)c2)cc1` (centres undefined), in test [1], the cell count was 717. Moreover, the inhibition (as a rule, the change of the read-out against control, counted positive when it falls) was 3.9% (inactive) in test [1], 36.2% (inactive) in test [3], 14.7% (inactive) in test [7] and 21.1% (inactive) in test [8]. Moreover, the inhibition of aggregation in test [2] was -15.3% (inactive). The results for the nuclei count in test [2] and in test [3] were 118% and 97.6%, respectively. Besides, the figures for the fluorescence slope in test [4] and in test [6] were -0.429 (inactive) and 0.00604 (inactive), respectively. The NADPH fluorescence slope in test [5] is -3.2e-05 (inactive).
In the case of `CC(C)(C)NC(=O)Nc1ccccc1C(N)=O`, in test [1], the cell count was 657. In addition, the inhibition in test [1] is 1.6% (inactive); in test [3], -34.5% (inactive); in test [7], 3.23% (inactive); in test [8] it was -20.8% (inactive). Besides, the inhibition of aggregation in test [2] was -14.8% (inactive). Further, the nuclei count in test [2] amounted to 108%; in test [3] it was 107%. Further, the fluorescence slope in test [4] is -0.539 (inactive); in test [6], 0.0058 (inactive). In addition, in test [5], the NADPH fluorescence slope was -8e-06 (inactive).
For the compound `CCOC(=O)c1cnn(-c2ncnc3c2cnn3Cc2ccccc2)c1N`, the cell count in test [1] was determined as 410. In addition, the inhibition in test [1] was -4.6% (inactive); in test [3] it was -19.2% (inactive); in test [7], 17.2% (inactive); in test [8], 17.4% (inactive). Moreover, the inhibition of aggregation in test [2] is 8.7% (inactive). Moreover, the nuclei count is 100% in test [2] and 118% in test [3]. In addition, the fluorescence slope is -0.51 (inactive) in test [4] and 0.0057 (inactive) in test [6]. Besides, the NADPH fluorescence slope in test [5] is 1.3e-05 (inactive).
On to `Nc1nnc(Cc2ccc(Cl)cc2)s1`, for which the cell count in test [1] turned out to be 331. The inhibition in test [1] is 7.5% (inactive); in test [3], -130% (inactive); in test [7], 11.6% (inactive); in test [8], 13% (inactive). Moreover, the inhibition of aggregation in test [2] was -4.2% (inactive). In addition, the nuclei count in test [2] was 92.7%; in test [3], 115%. In addition, the fluorescence slope in test [4] was -0.483 (inactive); in test [6], 0.00532 (inactive). Moreover, in test [5], the NADPH fluorescence slope was -7.5e-05 (inactive).
For the compound `Cc1n[nH]c(C)c1S(=O)(=O)Nc1ccc2c(c1)OCCO2`, the cell count in test [1] stood at 328. Further, the inhibition was 8.9% (inactive) in test [1], 10.4% (inactive) in test [3], 26.7% (inactive) in test [7] and 33.7% (inactive) in test [8]. Also, the inhibition of aggregation in test [2] was 29.5% (inactive). The results for the nuclei count in test [2] and in test [3] were 91.5% and 84.4%, respectively. The figures for the fluorescence slope in test [4] and in test [6] were -0.469 (inactive) and 0.0057 (inactive), respectively. In addition, the NADPH fluorescence slope in test [5] is 4.4e-05 (inactive).
For `CNC(=O)CN(c1cc(C)ccc1OC)S(=O)(=O)c1ccc(C)cc1`, the cell count in test [1] came out at 317. For the same compound, the inhibition was 5% (inactive) in test [1], 6.9% (inactive) in test [3], 5.72% (inactive) in test [7] and 6.94% (inactive) in test [8]. Besides, in test [2], the inhibition of aggregation is -22% (inactive). Further, the nuclei count in test [2] was 107%; in test [3], 105%. Also, the fluorescence slope was -0.563 (inactive) in test [4] and 0.00434 (inactive) in test [6]. Further, the NADPH fluorescence slope in test [5] is -1.4e-05 (inactive).
Regarding `Cc1ccc(-c2ccc(=O)n(CCC(=O)NCc3ccccn3)n2)cc1`, the cell count in test [1] was 366. Further, the inhibition in test [1] was -15.6% (inactive); in test [3], -2.7% (inactive); in test [7], 14.5% (inactive); in test [8] it was 21.8% (inactive). The inhibition of aggregation in test [2] is -2.2% (inactive). For the same compound, the nuclei count in test [2] is 99.9%; in test [3], 108%. The fluorescence slope in test [4] is -0.534 (inactive); in test [6], 0.00635 (inactive). Moreover, the NADPH fluorescence slope in test [5] was -3e-05 (inactive).
For `Nc1c(Sc2ccccc2)c(=O)[nH]c(=O)n1Cc1ccccc1`, the cell count in test [1] was determined as 254. Also, the inhibition is 7.4% (inactive) in test [1], -3.2% (inactive) in test [3], -0.235% (inactive) in test [7] and -2.56% (inactive) in test [8]. Further, in test [2], the inhibition of aggregation was -8.5% (inactive). The results for the nuclei count in test [2] and in test [3] were 92.6% and 78.6%, respectively. In addition, the results for the fluorescence slope in test [4] and in test [6] were -0.249 (inactive) and 0.00651 (inactive), respectively. The NADPH fluorescence slope in test [5] is -4.4e-06 (inactive).
Turning to `COc1ccc(C(=O)N(Cc2ccco2)C(C(=O)NC2CCCC2)c2ccc(O)cc2)cc1OC` (centres undefined), the cell count in test [1] turned out to be 653. For the same compound, the inhibition in test [1] is -2.4% (inactive); in test [3], 14.6% (inactive); in test [7], 10.7% (inactive); in test [8], 12.6% (inactive). Also, in test [2], the inhibition of aggregation was -3.3% (inactive). In addition, the nuclei count in test [2] worked out at 104%; in test [3] it was 103%. Further, the fluorescence slope in test [4] is -0.54 (inactive); in test [6], 0.00452 (inactive). In addition, in test [5], the NADPH fluorescence slope was -4.9e-05 (inactive).
`CCCCC(CC)C(=O)Nc1ccccc1C#N` (centres undefined): in test [1], the cell count worked out at 452. The inhibition in test [1] is 6% (inactive); in test [3], -63.4% (inactive); in test [7] it was 14.8% (inactive); in test [8] it was 22.1% (inactive). In addition, the inhibition of aggregation in test [2] was -12.4% (inactive). Moreover, the values for the nuclei count in test [2] and in test [3] were 106% and 118%, respectively. Further, the fluorescence slope in test [4] is -0.419 (inactive); in test [6] it was 0.00611 (inactive). Further, the NADPH fluorescence slope in test [5] is -2e-05 (inactive).
On to `C=CCc1cc(C(=O)N2CCCCC2)ccc1O`, for which, in test [1], the cell count came to 442. Besides, the inhibition in test [1] is 3.4% (inactive); in test [3], -96.3% (inactive); in test [7], 5.94% (inactive); in test [8] it was -14% (inactive). In addition, the inhibition of aggregation in test [2] was 6.3% (inactive). The nuclei count in test [2] came out at 99.5%; in test [3], 118%. The values for the fluorescence slope in test [4] and in test [6] were -0.523 (inactive) and 0.00415 (inactive), respectively. For the same compound, in test [5], the NADPH fluorescence slope is -0.000166 (inactive).
Take `Cc1ccc2[nH]c(=O)c(CN(CCc3ccccc3)Cc3nnnn3CC3CCCO3)cc2c1` (centres undefined): in test [1], the cell count was 676. In addition, the inhibition is -10.2% (inactive) in test [1], 75.6% (active) in test [3], -7.83% (inactive) in test [7] and -6.03% (inactive) in test [8]. The inhibition of aggregation in test [2] is 0.9% (inactive). Further, the results for the nuclei count in test [2] and in test [3] were 105% and 112%, respectively. Moreover, the fluorescence slope was -0.498 (inactive) in test [4] and 0.00636 (inactive) in test [6]. In test [5], the NADPH fluorescence slope was -7e-06 (inactive).
Regarding `CCOC(=O)CCC(=O)Nc1ccc(S(=O)(=O)N2CCCC2)cc1`, the cell count in test [1] was determined as 720. The inhibition in test [1] is -3% (inactive); in test [3], -15.9% (inactive); in test [7], -1.78% (inactive); in test [8] it was 100% (active). For the same compound, the inhibition of aggregation in test [2] was 3.2% (inactive). Besides, the nuclei count was 98.3% in test [2] and 126% in test [3]. In addition, the fluorescence slope in test [4] was -0.468 (inactive); in test [6] it was 0.00707 (inactive). Besides, the NADPH fluorescence slope in test [5] was 2.8e-05 (inactive).
With `COCCn1c(SCC(=O)c2ccccc2)nc2c(c1=O)SC(C)C2` (centres undefined), in test [1], the cell count came to 232. The inhibition in test [1] was 7.3% (inactive); in test [3], -17.9% (inactive); in test [7] it was 1.47% (inactive); in test [8], 7.51% (inactive). Further, in test [2], the inhibition of aggregation was -6.9% (inactive). Further, the nuclei count in test [2] came to 101%; in test [3], 99.1%. In addition, the fluorescence slope in test [4] was -0.45 (inactive); in test [6], 0.00738 (inactive). The NADPH fluorescence slope in test [5] was -0.000101 (inactive).
